Assay results from ChEMBL document CHEMBL3860059, “Design, Synthesis, and Biological Evaluation of First-in-Class Dual Acting Histone Deacetylases (HDACs) and Phosphodiesterase 5 (PDE5) Inhibitors for the Treatment of Alzheimer's Disease” (J Med Chem, 2016).

Legend:
[1] = Cytotoxicity against mouse primary glial cells assessed as reduction in cell viability after 72 hrs by luminescence based ATPlite assay; assay type: toxicity; conditions: read-out: LC50
How it was run: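 Primary neuron/glia cultures from embryonic mouse brain were grown 5 days at 37 °C (5% CO2) to allow neuron formation. Compounds were then added at final 0–100 μM in 1% DMSO for 72 h. Cellular ATP was read by luminescence after 10 min with reagent at room temperature.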

[2] = biological target: T1, Protein deacetylase HDAC6 (Homo sapiens, UniProt Q9UBN7); test: Inhibition of full length recombinant human N-terminal GST tagged HDAC6 expressed in baculovirus infected Sf9 cells using fluorogenic HDAC substrate after 30 mins by fluorescence analysis
T1 sequence (Q9UBN7 whole entry): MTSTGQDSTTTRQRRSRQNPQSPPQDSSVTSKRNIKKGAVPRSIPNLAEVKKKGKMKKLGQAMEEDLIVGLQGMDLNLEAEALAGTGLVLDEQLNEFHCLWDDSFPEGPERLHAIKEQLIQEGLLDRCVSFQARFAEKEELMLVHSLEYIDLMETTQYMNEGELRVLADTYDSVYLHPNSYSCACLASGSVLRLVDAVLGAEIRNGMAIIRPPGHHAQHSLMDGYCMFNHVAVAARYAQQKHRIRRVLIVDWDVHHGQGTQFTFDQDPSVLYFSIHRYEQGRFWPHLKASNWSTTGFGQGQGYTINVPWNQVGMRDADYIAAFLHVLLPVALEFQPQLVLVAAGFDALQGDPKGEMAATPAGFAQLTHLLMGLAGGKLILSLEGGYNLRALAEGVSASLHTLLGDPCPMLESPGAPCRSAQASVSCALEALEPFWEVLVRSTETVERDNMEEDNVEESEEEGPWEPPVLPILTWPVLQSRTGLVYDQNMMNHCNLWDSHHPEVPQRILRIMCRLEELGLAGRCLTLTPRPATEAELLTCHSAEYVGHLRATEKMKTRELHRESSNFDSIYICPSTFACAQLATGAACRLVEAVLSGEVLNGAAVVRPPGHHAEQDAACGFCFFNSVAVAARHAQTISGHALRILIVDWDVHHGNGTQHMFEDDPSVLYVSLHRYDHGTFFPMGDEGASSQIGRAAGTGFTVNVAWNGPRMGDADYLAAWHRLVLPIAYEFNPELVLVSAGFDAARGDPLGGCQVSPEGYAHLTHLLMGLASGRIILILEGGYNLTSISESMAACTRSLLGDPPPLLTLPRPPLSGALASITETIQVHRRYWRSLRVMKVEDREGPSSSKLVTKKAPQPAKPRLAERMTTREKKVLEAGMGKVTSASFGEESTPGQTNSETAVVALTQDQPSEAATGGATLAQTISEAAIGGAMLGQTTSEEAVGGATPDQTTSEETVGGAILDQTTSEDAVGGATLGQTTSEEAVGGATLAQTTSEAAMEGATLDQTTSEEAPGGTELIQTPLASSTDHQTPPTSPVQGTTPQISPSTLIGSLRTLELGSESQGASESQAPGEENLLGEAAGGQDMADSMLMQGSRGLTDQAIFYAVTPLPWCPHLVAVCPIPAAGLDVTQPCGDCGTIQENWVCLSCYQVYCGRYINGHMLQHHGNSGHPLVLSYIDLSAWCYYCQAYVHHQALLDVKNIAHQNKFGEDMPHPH
How it was run: (§1)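 Full-length human recombinant HDAC1 (0.4 μg/mL final), HDAC2 (1.5 μg/mL), HDAC3/NCOR2 (0.1 μg/mL) or HDAC6 (3.6 μg/mL) with 10 μM fluorogenic acetyl-lysine substrate and 0.1 mg/mL BSA, 1% DMSO, 30 min at 37 °C; lysine developer 20 min at room temperature; fluorescence ex 355/em 460 nm. Vehicle = positive control, no enzyme = negative; IC50 from curve fit.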

[3] = biological target: cGMP-specific 3',5'-cyclic phosphodiesterase (Homo sapiens, UniProt O76074); test: Inhibition of full length recombinant human N-terminal GST-tagged PDE5A1 expressed in baculovirus infected Sf9 cells using cGMP as substrate after 30 mins by HTRF assay
Histone deacetylase 1 = Histone deacetylase 1 (Homo sapiens, UniProt Q13547); test: Inhibition of full length recombinant human C-terminal His/Flag-tagged HDAC1 expressed in baculovirus infected Sf9 cells using fluorogenic HDAC substrate after 30 mins by fluorescence analysis; how it was run: as §1
Histone deacetylase 1, sequence (Q13547 whole entry): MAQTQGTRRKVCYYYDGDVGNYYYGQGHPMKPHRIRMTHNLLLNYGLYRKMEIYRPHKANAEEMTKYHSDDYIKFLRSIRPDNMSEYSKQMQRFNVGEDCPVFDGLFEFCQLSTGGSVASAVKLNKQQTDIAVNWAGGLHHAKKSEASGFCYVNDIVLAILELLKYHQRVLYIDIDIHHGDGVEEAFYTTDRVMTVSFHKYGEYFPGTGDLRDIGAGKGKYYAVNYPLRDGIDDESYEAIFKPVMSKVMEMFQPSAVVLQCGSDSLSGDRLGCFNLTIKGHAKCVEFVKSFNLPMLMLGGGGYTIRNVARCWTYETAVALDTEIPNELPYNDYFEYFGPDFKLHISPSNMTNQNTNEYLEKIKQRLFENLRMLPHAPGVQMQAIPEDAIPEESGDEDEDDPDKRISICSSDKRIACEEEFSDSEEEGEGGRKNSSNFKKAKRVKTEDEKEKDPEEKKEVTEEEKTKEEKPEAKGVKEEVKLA

[4] = Passive membrane permeability of the compound at 50 uM after 18 hrs by PAMPA; assay type: ADME; conditions: read-out: Peff
How it was run: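 PAMPA: 50 μM donor solution in PBS/EtOH 70:30 over PVDF membrane precoated with PBL/dodecane (20 mg/mL); PBS/EtOH acceptor; 18 h at 20 °C without shaking; duplicates; donor and acceptor concentrations by UV absorbance corrected against vehicle.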

[5] = Selectivity ratio of pLC50 for mouse primary glial cells to pLC50 for human THLE2 cells; assay type: ADME, cell-based; conditions: mouse primary glial cells versus THLE2 cells
[6] = Cytotoxicity against human THLE2 cells assessed as reduction in cell viability after 72 hrs by ATP Vialight assay; assay type: toxicity, cell-based, THLE-2; conditions: read-out: LC50
How it was run: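 Immortalized human liver THLE-2 cells in BEGM with 0.7 μg/mL phosphoethanolamine, 0.5 ng/mL EGF, antibiotics and 10% FBS, seeded at 10,000 cells/well and left 24 h at 37 °C. Compounds were added at final 0–100 μM in 1% DMSO for 72 h. Cellular ATP was read by luminescence after 45 min lysis.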

Histone deacetylase 2 = Histone deacetylase 2 (Homo sapiens, UniProt Q92769); test: Inhibition of full length recombinant human C-terminal His-tagged HDAC2 expressed in baculovirus infected Sf9 cells using fluorogenic HDAC substrate after 30 mins by fluorescence analysis; how it was run: as §1
Histone deacetylase 2, sequence (Q92769 whole entry): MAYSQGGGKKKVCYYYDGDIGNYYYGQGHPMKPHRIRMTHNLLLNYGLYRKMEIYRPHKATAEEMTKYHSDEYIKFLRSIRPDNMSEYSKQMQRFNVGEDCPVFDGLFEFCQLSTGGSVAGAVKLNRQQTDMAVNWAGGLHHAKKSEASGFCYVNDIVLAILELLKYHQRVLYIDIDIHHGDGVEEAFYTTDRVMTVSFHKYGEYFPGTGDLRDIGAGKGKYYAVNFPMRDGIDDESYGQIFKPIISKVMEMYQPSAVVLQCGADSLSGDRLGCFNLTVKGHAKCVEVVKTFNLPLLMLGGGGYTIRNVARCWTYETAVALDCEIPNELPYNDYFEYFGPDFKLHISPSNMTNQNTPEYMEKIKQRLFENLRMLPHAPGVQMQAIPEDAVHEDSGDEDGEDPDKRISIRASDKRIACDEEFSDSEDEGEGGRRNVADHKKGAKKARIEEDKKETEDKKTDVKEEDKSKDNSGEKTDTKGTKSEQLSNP

[7] = Dissociation constant, pKa of the compound; assay type: physicochemical
[8] = Lipophilicity, log D of the compound at pH 7.4; assay type: physicochemical; conditions: buffer
[9] = Selectivity ratio of pIC50 for full length recombinant human C-terminal His/Flag-tagged HDAC1 expressed in baculovirus infected Sf9 cells to pIC50 for full length recombinant human N-terminal GST tagged HDAC6 expressed in baculovirus infected Sf9 cells
[10] = Selectivity ratio of pIC50 for full length recombinant human N-terminal GST tagged HDAC6 expressed in baculovirus infected Sf9 cells to pIC50 for full length recombinant human C-terminal His/Flag-tagged HDAC1 expressed in baculovirus infected Sf9 cells
[11] = biological target: Histone deacetylase 3/Nuclear receptor corepressor 2 (HDAC3/NCoR2) (Homo sapiens, UniProt O15379); test: Inhibition of full length recombinant human C-terminal His-tagged HDAC3/N-terminal GST-tagged NCOR2 (395 to 489 residues) expressed in baculovirus infected Sf9 cells using fluorogenic HDAC substrate after 30 mins by fluorescence analysis
Histone deacetylase 3/Nuclear receptor corepressor 2 (HDAC3/NCoR2), sequence (O15379 whole entry, the tested form may be a part): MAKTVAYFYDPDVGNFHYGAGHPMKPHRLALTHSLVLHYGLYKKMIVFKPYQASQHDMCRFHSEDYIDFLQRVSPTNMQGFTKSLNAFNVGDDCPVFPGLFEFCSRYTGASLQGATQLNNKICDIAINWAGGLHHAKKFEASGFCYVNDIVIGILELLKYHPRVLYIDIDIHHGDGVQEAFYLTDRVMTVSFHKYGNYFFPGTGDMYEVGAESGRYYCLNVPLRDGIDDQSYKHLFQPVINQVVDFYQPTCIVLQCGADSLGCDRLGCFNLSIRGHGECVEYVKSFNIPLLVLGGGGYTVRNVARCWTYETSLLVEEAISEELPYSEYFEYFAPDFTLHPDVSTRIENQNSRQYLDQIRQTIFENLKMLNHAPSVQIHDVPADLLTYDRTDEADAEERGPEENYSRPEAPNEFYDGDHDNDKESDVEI
Histone deacetylase 3/Nuclear receptor corepressor 2 (HDAC3/NCoR2), sequence (Q9Y618 whole entry, further chain, the tested form may be a part): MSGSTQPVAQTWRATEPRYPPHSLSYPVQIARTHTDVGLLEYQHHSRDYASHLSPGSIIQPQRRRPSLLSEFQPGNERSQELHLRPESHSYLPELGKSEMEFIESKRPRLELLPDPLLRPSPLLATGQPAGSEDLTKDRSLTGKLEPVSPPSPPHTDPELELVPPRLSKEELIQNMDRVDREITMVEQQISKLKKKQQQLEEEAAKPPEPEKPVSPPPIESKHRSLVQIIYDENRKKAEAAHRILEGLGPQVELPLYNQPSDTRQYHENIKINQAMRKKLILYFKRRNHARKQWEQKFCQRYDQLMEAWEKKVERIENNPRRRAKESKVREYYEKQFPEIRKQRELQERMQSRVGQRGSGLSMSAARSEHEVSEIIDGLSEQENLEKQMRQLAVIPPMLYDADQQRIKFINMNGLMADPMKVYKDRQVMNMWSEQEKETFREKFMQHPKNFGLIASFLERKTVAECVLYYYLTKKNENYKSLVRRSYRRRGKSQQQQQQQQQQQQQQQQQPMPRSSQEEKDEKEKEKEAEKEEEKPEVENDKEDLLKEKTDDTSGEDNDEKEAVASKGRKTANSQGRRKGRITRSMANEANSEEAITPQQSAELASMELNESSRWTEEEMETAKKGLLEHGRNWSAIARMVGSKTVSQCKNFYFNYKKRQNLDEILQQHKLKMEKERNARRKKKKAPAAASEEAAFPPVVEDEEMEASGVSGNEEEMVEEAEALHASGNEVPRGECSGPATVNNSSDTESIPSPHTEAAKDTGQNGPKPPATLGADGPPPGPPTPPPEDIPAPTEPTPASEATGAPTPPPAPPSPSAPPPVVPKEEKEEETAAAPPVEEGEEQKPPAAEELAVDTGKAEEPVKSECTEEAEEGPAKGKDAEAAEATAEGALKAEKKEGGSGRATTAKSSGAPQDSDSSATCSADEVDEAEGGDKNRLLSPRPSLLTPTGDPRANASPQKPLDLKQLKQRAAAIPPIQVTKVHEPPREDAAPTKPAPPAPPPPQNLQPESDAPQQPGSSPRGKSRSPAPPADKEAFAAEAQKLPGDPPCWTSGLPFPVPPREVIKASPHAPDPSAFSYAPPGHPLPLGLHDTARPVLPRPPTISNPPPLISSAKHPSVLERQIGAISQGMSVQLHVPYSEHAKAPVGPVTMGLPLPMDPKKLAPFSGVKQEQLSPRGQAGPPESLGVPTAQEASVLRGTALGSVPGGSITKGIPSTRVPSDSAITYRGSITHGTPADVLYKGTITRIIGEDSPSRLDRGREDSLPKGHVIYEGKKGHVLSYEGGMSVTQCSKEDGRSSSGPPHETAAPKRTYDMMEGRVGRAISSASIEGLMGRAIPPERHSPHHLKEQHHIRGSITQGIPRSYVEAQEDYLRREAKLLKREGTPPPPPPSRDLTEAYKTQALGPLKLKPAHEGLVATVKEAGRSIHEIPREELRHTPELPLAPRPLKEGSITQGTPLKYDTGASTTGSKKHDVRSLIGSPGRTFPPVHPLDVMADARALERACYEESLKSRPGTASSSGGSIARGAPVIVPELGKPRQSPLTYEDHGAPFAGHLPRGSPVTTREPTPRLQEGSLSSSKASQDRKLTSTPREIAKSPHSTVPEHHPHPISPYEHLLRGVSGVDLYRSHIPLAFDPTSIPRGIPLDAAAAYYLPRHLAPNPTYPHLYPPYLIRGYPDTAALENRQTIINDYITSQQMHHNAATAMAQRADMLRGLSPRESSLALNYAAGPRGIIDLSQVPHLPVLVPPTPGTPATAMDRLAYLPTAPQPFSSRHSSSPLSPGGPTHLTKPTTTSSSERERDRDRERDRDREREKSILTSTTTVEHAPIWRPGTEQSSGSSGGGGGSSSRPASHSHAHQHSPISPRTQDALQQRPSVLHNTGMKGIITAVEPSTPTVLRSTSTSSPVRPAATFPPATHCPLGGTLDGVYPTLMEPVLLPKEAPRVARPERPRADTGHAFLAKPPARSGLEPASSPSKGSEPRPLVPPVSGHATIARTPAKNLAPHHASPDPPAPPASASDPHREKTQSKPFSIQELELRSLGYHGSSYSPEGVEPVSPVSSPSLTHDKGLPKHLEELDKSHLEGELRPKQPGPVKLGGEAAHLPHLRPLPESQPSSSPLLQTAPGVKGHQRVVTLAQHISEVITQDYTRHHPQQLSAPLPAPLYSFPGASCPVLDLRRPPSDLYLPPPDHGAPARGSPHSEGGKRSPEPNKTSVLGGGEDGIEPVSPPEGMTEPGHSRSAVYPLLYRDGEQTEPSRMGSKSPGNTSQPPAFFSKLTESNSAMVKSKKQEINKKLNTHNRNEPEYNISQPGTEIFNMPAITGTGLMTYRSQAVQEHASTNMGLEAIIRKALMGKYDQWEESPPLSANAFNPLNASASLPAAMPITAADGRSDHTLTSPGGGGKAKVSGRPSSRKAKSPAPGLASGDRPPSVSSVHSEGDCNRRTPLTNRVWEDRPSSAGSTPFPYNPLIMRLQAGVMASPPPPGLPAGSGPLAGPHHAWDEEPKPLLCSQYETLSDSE

IC50 [2]	IC50 [3]	IC50 (Histone deacetylase 1)	IC50 (Histone deacetylase 2)	pKa [7]	Structure (SMILES)	CC50 at 72 h [1]	Papp at 18 h, 50 µM [4]	selectivity ratio [5]	CC50 at 72 h [6]	logD [8]	Ratio pIC50 [9]	Ratio pIC50 [10]	IC50 [11]
> 20000 nM	121 nM	> 20000 nM	> 20000 nM	8.73	CCCc1nn(C)c2c(=O)[nH]c(-c3cc(CC4CCN(c5ccc(C(=O)NO)cc5)CC4)ccc3OCC)nc12	–	–	–	–	–	–	–	–
–	–	–	–	–	O=C(CCCCCCC(=O)Nc1ccccc1)NO [VORINOSTAT]	4910 nM	0.23 ×10⁻⁶ cm/s	–	3590 nM	2	–	–	–
395 nM	57 nM	1880 nM	6430 nM	8.29	CCCc1nn(C)c2c(=O)[nH]c(-c3cc(CC4CCN(c5ccc(C(=O)NO)cn5)CC4)ccc3OCC)nc12	–	–	–	–	–	–	–	–
89 nM	2 nM	1340 nM	6970 nM	–	CCCc1nn(C)c2c(=O)[nH]c(-c3cc(S(=O)(=O)N4CCN(Cc5ccc(/C=C/C(=O)NO)cc5)CC4)ccc3OCC)nc12	–	–	–	–	–	> 1	–	–
–	–	–	–	–	CN1CC(=O)N2[C@H](c3ccc4c(c3)OCO4)c3[nH]c4ccccc4c3C[C@@H]2C1=O	110000 nM	2.68 ×10⁻⁶ cm/s	–	60300 nM	–	–	–	–
1250 nM	7 nM	63 nM	335 nM	7.85	CCCc1nn(C)c2c(=O)[nH]c(-c3cc(CC4CCN(c5ncc(C(=O)NO)cn5)CC4)ccc3OCC)nc12	–	0.41 ×10⁻⁶ cm/s	< 0.4	–	–	–	1.4	51 nM
130 nM	17 nM	554 nM	1860 nM	–	CCCc1nn(C)c2c(=O)[nH]c(-c3cc(C4CC(C(=O)NO)C4)ccc3OCC)nc12 (stereo not drawn)	–	1.37 ×10⁻⁶ cm/s	< 0.4	–	–	> 0.6	–	–

Structure (SMILES)	IC50 [2]	IC50 [3]	IC50 (Histone deacetylase 1)	IC50 (Histone deacetylase 2)	pKa [7]	CC50 at 72 h [1]	Papp at 18 h, 50 µM [4]	selectivity ratio [5]	CC50 at 72 h [6]	logD [8]	Ratio pIC50 [9]	Ratio pIC50 [10]	IC50 [11]
CCCc1nn(C)c2c(=O)[nH]c(-c3cc(S(=O)(=O)Nc4ccc(/C=C/C(=O)NO)cc4)ccc3OCC)nc12	84 nM	1 nM	356 nM	1310 nM	–	30300 nM	0.23 ×10⁻⁶ cm/s	< 0.4	27400 nM	–	–	–	–
CCCc1nn(C)c2c(=O)[nH]c(-c3cc(N4CCC(CC(=O)NO)CC4)ccc3OCC)nc12	1090 nM	65 nM	5860 nM	> 20000 nM	–	> 100000 nM	0.49 ×10⁻⁶ cm/s	< 0.4	88700 nM	–	–	–	–
CCCc1nn(C)c2c(=O)[nH]c(-c3cc(S(=O)(=O)NC4CCN(c5ncc(C(=O)NO)cn5)CC4)ccc3OCC)nc12	59 nM	0.6 nM	57 nM	341 nM	–	4950 nM	0.1 ×10⁻⁶ cm/s	< 0.4	11900 nM	–	–	–	54 nM
CCCc1nn(C)c2c(=O)[nH]c(-c3cc(S(=O)(=O)N4CCN(c5ncc(C(=O)NO)cn5)CC4)ccc3OCC)nc12	268 nM	3 nM	8 nM	117 nM	–	2150 nM	0.72 ×10⁻⁶ cm/s	< 0.4	1460 nM	–	–	> 1	36 nM
